Calls of active or inactive are those of the source. The calls are words filed in the database; no cut-off is given here.
Assays:
Tubulin (Homo sapiens) [1] = target: T1, Tubulin (Homo sapiens) (UniProt P68371+Q9H4B7+P0DPH7+P68366+Q13509+Q71U36+P04350+Q3ZCM7+P07437+P68363+Q9BQE3+Q6PEY2+Q13885+Q9BVA1+Q9BUF5); test: Displacement of [3H]-colchicine from tubulin (unknown origin) at 5 uM after 10 mins relative to control; type: protein-complex assay
[2] = Inhibition of bovine brain tubulin polymerization preincubated for 15 mins followed by GTP addition measured for 20 mins by turbidometric analysis; parameters: species or system Bos taurus
HeLa = test: Cytotoxicity against human HeLa cells assessed as growth inhibition after 48 hrs by coulter counting analysis; type: functional, cell-based
[3] = Cytotoxicity against human Molt4/C8 cells assessed as growth inhibition after 48 hrs by coulter counting analysis; type: functional, cell-based; conditions: MOLT-4, 48 h
How it was run: (§1)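 Cells suspended at (3−5) × 10⁵ cells/mL and mixed 1:1 with compound dilutions. Incubated 48 h at 37 °C, counted with a Coulter counter. IC₅₀ = concentration inhibiting proliferation by 50%. Mean of at least three independent experiments.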

[4] = Cytotoxicity against human CEM/0 cells assessed as growth inhibition after 48 hrs by coulter counting analysis; type: functional, cell-based; conditions: CCRF-CEM
L1210 = test: Cytotoxicity against mouse L1210 cells assessed as growth inhibition after 48 hrs by coulter counting analysis; type: functional, cell-based; conditions: L1210, 48 h; how it was run: as §1
[5] = Cytotoxicity against mouse FM3A/0 cells assessed as growth inhibition after 48 hrs by coulter counting analysis; type: functional, cell-based; conditions: FM3A/0, 48 h
MNNG-HOS [6] = test: Antitumor activity against human MNNG-HOS cells xenografted in Balb/c-nu mouse assessed as tumor growth inhibition at 50 mg/kg, ip administered once every 3 days for 9 days measured on day 18 relative to vehicle-treated control; type: functional; conditions: HOS-TE85, ip, route intraperitoneal, read-out: TGI
How it was run: (§2)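 MNNG/HOS osteosarcoma cells grown to exponential phase, suspended in FBS-free MEM (10⁷ cells/mL), 0.1 mL injected into back hypodermis of nude mice. At ~100 mm³, 12 mice randomised to three groups (vehicle, CA-4P in isotonic saline, test in 5% DMSO/olive oil). 50 mg/kg ip at 0.01 mL/g on days 0, 3, 6, 9. Tumour volume and body weight tracked; tumours excised and weighed day 18; […].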

MNNG-HOS [7] = test: Antitumor activity against human MNNG-HOS cells xenografted in Balb/c-nu mouse assessed as reduction in tumor weight at 50 mg/kg, ip administered once every 3 days for 9 days measured after day 18; type: functional, organism-based; parameters: dose 50 mg/kg; conditions: HOS-TE85; how it was run: as §2
Tubulin (Homo sapiens) [8] = target: T1, Tubulin (Homo sapiens); test: Displacement of [3H]-colchicine from tubulin (unknown origin) at 1 uM after 10 mins relative to control; type: protein-complex assay

## COc1cc(C(=O)c2sc3c(OC)cccc3c2N)cc(OC)c1OC
Tubulin (Homo sapiens) [1]
  inhibition: 39%
[2]
  IC50: 2100 nM

## COc1cc(C(=O)c2cc3cc(NC(=O)CI)cc(OC)c3s2)cc(OC)c1OC
HeLa
  IC50: 200 nM
[3]
  IC50: 330 nM
[4]
  IC50: 310 nM
L1210
  IC50: 410 nM
[5]
  IC50: 370 nM

## COc1ccc(/C=C\c2cc(OC)c(OC)c(OC)c2)cc1OP(=O)(O)O [FOSBRETABULIN DISODIUM]
MNNG-HOS [6]
  inhibition in vivo at 50 mg/kg: 32%
MNNG-HOS [7]
  Activity: Active

## COc1cc(C(=O)c2sc3ccccc3c2N)cc(OC)c1OC
Tubulin (Homo sapiens) [1]
  inhibition: 39%
[2]
  IC50: 4200 nM

## COc1cc(C(=O)c2sc3c(OC)cc(N)cc3c2C)cc(OC)c1OC
Tubulin (Homo sapiens) [1]
  inhibition: 95%
[2]
  IC50: 480 nM
HeLa
  IC50: 13 nM
[3]
  IC50: 14 nM
L1210
  IC50: 12 nM
[5]
  IC50: 15 nM
Tubulin (Homo sapiens) [8]
  inhibition: 90%

## COc1cc2sc(C(=O)c3cc(OC)c(OC)c(OC)c3)c(C)c2cc1N
Tubulin (Homo sapiens) [1]
  inhibition: 95%
[2]
  IC50: 680 nM
[3]
  IC50: 16 nM
[4]
  IC50: 19 nM
L1210
  IC50: 19 nM
[5]
  IC50: 17 nM
Tubulin (Homo sapiens) [8]
  inhibition: 83%

## C=C(Br)C(=O)Nc1ccc2sc(C(=O)c3cc(OC)c(OC)c(OC)c3)cc2c1
HeLa
  IC50: 700 nM
[3]
  IC50: 270 nM
[4]
  IC50: 140 nM
L1210
  IC50: 75 nM
[5]
  IC50: 170 nM

## COc1cc(C(=O)c2cc3cc(NC(=O)CBr)cc(OC)c3s2)cc(OC)c1OC
HeLa
  IC50: 220 nM
[3]
  IC50: 360 nM
[4]
  IC50: 340 nM
L1210
  IC50: 420 nM
[5]
  IC50: 250 nM

## CNc1cc(OC)c2sc(C(=O)c3cc(OC)c(OC)c(OC)c3)cc2c1
HeLa
  IC50: 66 nM
[3]
  IC50: 74 nM
L1210
  IC50: 67 nM
[5]
  IC50: 190 nM

## COc1cc(C(=O)c2cc3cc(NC(=O)CBr)ccc3s2)cc(OC)c1OC
HeLa
  IC50: 1600 nM
[3]
  IC50: 960 nM
[4]
  IC50: 260 nM
L1210
  IC50: 1400 nM
[5]
  IC50: 1700 nM

## COc1cc(C(=O)c2cc3cc(NC(=O)CI)ccc3s2)cc(OC)c1OC
HeLa
  IC50: 1500 nM
[3]
  IC50: 330 nM
L1210
  IC50: 1400 nM
[5]
  IC50: 2100 nM

## C=C(Br)C(=O)Nc1cc(OC)c2sc(C(=O)c3cc(OC)c(OC)c(OC)c3)cc2c1
HeLa
  IC50: 760 nM
[3]
  IC50: 280 nM
[4]
  IC50: 260 nM
L1210
  IC50: 96 nM
[5]
  IC50: 200 nM

## COc1ccc(C(=O)c2cc3cc(N)cc(OC)c3s2)cc1
[3]
  IC50: 6500 nM
[4]
  IC50: 6100 nM
L1210
  IC50: > 10000 nM
[5]
  IC50: > 10000 nM

## COc1ccc(C(=O)c2cc3cc(N)cc(OC)c3s2)cc1OC
HeLa
  IC50: 1600 nM
[3]
  IC50: 1700 nM
[4]
  IC50: 1400 nM
L1210
  IC50: 1900 nM
[5]
  IC50: 2200 nM

## COc1cc(C(=O)c2cc3cc(N(C)C)cc(OC)c3s2)cc(OC)c1OC
HeLa
  IC50: 360 nM
[3]
  IC50: 980 nM
[5]
  IC50: 1100 nM

## COc1cc(C(=O)c2sc3ccc(N)cc3c2C)cc(OC)c1OC
Tubulin (Homo sapiens) [1]
  inhibition: 78%
[2]
  IC50: 1300 nM
HeLa
  IC50: 100 nM
[3]
  IC50: 100 nM
[4]
  IC50: 72 nM
L1210
  IC50: 8 nM
[5]
  IC50: 200 nM

## COc1cc(C(=O)c2cc3cc(NC(C)=O)cc(OC)c3s2)cc(OC)c1OC
HeLa
  IC50: 69 nM
[3]
  IC50: 98 nM
[5]
  IC50: 340 nM

## COc1cc(C(=O)c2cc3cc(NC(=O)CCl)cc(OC)c3s2)cc(OC)c1OC
HeLa
  IC50: 100 nM
[3]
  IC50: 78 nM
[4]
  IC50: 72 nM
[5]
  IC50: 200 nM

## COc1cc(C(=O)c2cc3cc(N)ccc3s2)cc(OC)c1OC
Tubulin (Homo sapiens) [1]
  inhibition: 65%
[2]
  IC50: 3200 nM
HeLa
  IC50: 13 nM
[3]
  IC50: 18 nM
[4]
  IC50: 11 nM
L1210
  IC50: 0.78 nM
[5]
  IC50: 2.8 nM

From ChEMBL document CHEMBL3098049, “Concise synthesis and biological evaluation of 2-Aroyl-5-amino benzo[b]thiophene derivatives as a novel class of potent antimitotic agents” (J Med Chem, 2013)
